Among the data in ChEMBL document CHEMBL1144224, “Molecular design to enhance the penetration into the retina via ocular instillation” (Bioorg Med Chem Lett, 2008) are logP, AUC(0-t) and concentration values, retold here.

A short description of series [1]: Octanol-water partition coefficient, log P of the compound. Format: physicochemical. The essentials:
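Log P measured as the partition coefficient between n-octanol and water.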

Series [2] in a line: AUC (0 to 4 hrs) in Japanese white rabbit retina after ocular instillation of 1% suspension. To be noted: topical or ocular. Further details: time < 4 hr. Format: ADME, tissue-based, Oryctolagus cuniculus. The gist of the method:
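Rabbit eyes given topical drops of 1% suspension or solution. Retinal drug levels measured over 0–4 h, with n = 3-4 eyes per time point. AUC0–4h is calculated from the mean level-time curve.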

Series [3] can be described thus: AUC (0 to 4 hrs) in Japanese white rabbit aqueous humor after ocular instillation of 1% suspension. Further details: time < 4 hr. As to conditions: topical or ocular. It counts as ADME, Oryctolagus cuniculus. The essentials: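 Rabbit eyes given topical drops of 1% suspension or solution. Aqueous humor drug levels measured over 0–4 h, with n = 3-4 eyes per time point. AUC0–4h is calculated from the mean level-time curve.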

Series [4] is described as follows: Plasma AUC (0 to 4 hrs) in cynomolgus monkey at 10 mg/kg, po. Format: ADME, organism-based, Macaca fascicularis. Further details: time < 4 hr, dose 10 mg/kg, route oral. The gist of the method:
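Cynomolgus monkeys dosed orally at 10 mg/kg as a 0.2% suspension or solution in 0.5% carboxymethyl cellulose. Plasma drug levels followed over 0–4 h (n = 3-6), and AUC0–4h is derived from the plasma level-time curve.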

Series [5] in a line: Drug concentration in rat retina at 10 mg/kg, po at Tmax time. It counts as ADME, organism-based. Also noted: dose 10 mg/kg, route oral. To be noted: in vivo, read-out: Drug uptake.
Series [6] in a line: Drug concentration in rat retina at 10 mg/kg, po after 4 hrs. Also noted: dose 10 mg/kg, route oral. Format: ADME, organism-based. To be noted: read-out: Drug uptake.

The molecule `COCCOCCOCCOCCOC(=O)N[C@@H](CC(C)C)C(=O)N[C@@H](Cc1ccccc1)C(=O)C(=O)NC1CC1` came in with a logP in series [1] of 0.7. The AUC(0-t) at 4 h is 7.12 µM·h in series [2], 5.89 µM·h in series [3] and 1.61 µM·h in series [4].
For `COCCOCCOC(=O)N[C@@H](CC(C)C)C(=O)N[C@@H](Cc1ccccc1)C(=O)C(=O)NC1CC1`, the logP in series [1] came to 0.91. Also, the AUC(0-t) at 4 h in series [2] turned out to be 2.37 µM·h; in series [3], 1.55 µM·h; in series [4] it was 2.43 µM·h. In series [5], the concentration came out at 400 nM. The concentration at 4 h in series [6] was determined as 200 nM.
In turn, `COCCOCCOCCOC(=O)N[C@@H](CC(C)C)C(=O)N[C@@H](Cc1ccccc1)C(=O)C(=O)NC1CC1` returned a logP in series [1] of 0.93. Further, the AUC(0-t) at 4 h in series [2] worked out at 13.1 µM·h; in series [3], 7.88 µM·h; in series [4], 1.6 µM·h.
Take `COCCOCCOCCOCCOCCOC(=O)N[C@@H](CC(C)C)C(=O)N[C@@H](Cc1ccccc1)C(=O)C(=O)NC1CC1`: the logP in series [1] was determined as 0.72. Moreover, the AUC(0-t) at 4 h in series [2] was 2.99 µM·h; in series [3], 1.96 µM·h.
Turning to `COCCOC(=O)N[C@@H](CC(C)C)C(=O)N[C@@H](Cc1ccccc1)C(=O)C(=O)NC1CC1`, the log partition coefficient (logP) in series [1] is 1. In addition, the results for the AUC(0-t) at 4 h in series [2], in series [3] and in series [4] were 1.32 µM·h, 1.9 µM·h and 1.88 µM·h, respectively.

For orientation: logP means the decadic logarithm of the partition coefficient of the neutral form, usually between octanol and water. A word on the AUC(0-t): it is exposure summed from dosing to a finite time, without extrapolation to infinity.
